In the library only some 4% were active in any assay of this set; here they are far more common.
SIRT5 block: inhibitors of human sirtuin-5 desuccinylase. Purified SirT5, succinyl-peptide AMC, trypsin-coupled fluorescence. inhibition, % at 15 µM. 1.1% of 330,000 active. AID 652115; in the data active means inhibition above about 15%
Target sequence (Q9NXA8 whole entry, looked up): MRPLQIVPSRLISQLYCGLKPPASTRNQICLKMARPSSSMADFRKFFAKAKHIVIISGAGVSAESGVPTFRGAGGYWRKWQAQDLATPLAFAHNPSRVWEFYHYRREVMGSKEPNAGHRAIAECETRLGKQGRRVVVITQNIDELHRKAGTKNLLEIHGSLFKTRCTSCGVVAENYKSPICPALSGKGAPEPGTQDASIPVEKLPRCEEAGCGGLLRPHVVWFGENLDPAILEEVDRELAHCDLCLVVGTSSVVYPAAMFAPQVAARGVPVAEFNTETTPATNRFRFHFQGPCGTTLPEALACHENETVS
Statin myotox sup: protects C2C12 myotubes from simvastatin toxicity | ATP luminescence, 48 h; scaled: DMSO 0, geranylgeraniol control 100 | rescue of ATP level, % at 7.49 µM | 0.78% of 330,000 active | AID 602340;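 active means mean ATP rescue above about 67%, or every replicate alone reaching that limit, limit read from the data, passing the limit was not always enough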;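 further: myotubes were challenged with 10 µM simvastatin during compound exposure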
E-selectin induc: E-selectin induction on HUVECs. 0.37% of 260,000 active. HUVEC E-selectin immunofluorescence imaging; normalized: neutral wells 0, TNF-alpha wells 100. activation, % at 7.58 µM;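 active means mean E-selectin-positive cell signal at least 10% of the positive control, reached in at least 60% of replicates, without over 20% cell loss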
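assay system = HUVEC, human umbilical vein endothelial cells | input = 3,000 HUVEC seeded per well | medium = EGM-2 growth medium on 0.1% gelatin-coated wells | dosing = one compound dose added by pin transfer | signal = immunofluorescence imaging | read-out basis = % PE-positive cells | control set = TNF-alpha, DMSO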
FGF22 binding: shifts melting point of recombinant human FGF22; activity (Tm shift, normalised), % at 9.99 µM; 1.5% of 340,000 active; recombinant FGF22 thermal shift, SYPRO orange fluorescence; percent of sucrose octasulfate shift, DMSO zero; AID 651658; Q9HCT0;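 active means mean Tm shift, scaled 0 neutral to 100 positive control, at about 1.3% or above, every replicate too, limit read from the data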
Target sequence (Q9HCT0 whole entry, looked up): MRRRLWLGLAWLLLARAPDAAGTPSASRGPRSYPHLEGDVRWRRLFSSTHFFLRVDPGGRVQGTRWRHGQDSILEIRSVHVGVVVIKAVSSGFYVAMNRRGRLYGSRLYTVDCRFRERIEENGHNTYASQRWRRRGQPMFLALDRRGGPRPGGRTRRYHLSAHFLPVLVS
Ecoli rRNA inh: inhibits bacterial ribosomal RNA function over humanized ribosomes; E. coli WT GFP vs humanized-ribosome RFP mutants, fluorescence, 24 h; hits give low values; DMSO median 0, no signal -100; GFP signal change (wild-type ribosome), % (concentration not given with the values); 1.6% of 350,000 active;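 active means significant combined selectivity score with lowered wild-type GFP, culture density cut under 30%, mutant RFP and density less affected; inactive means any of these conditions unmet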
FN deposition inh: fibronectin deposition inhibition | AH1F fibroblasts, Alexa488-fibronectin deposition fluorescence, overnight | inhibition, % at 12.6 µM | 0.086% of 350,000 active;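 active means mean inhibition across replicates of 30% or more, regardless of how many single replicates reach that level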;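 further: positive control wells lacked labelled fibronectin entirely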
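Assay system: AH1F fibroblasts assembling fluorescent fibronectin matrix; Amount: 10000 AH1F cells per well; Buffer or medium: DMEM, 2% serum; Probe or stimulus: Alexa488-fibronectin, 24 nM final in well; Doses: single compound dose, delivered by pin transfer; Incubation: 1 h adhesion, overnight exposure; Measured by: fluorescence 485/525 nm; Read-out: fibronectin deposition inhibition.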
An asterisk follows results filed as active; ? = inconclusive; . = no result given.

SMILES | SIRT5 block | Statin myotox sup | E-selectin induc | FGF22 binding | Ecoli rRNA inh | FN deposition inh
Cc1ccc(S(=O)(=O)Nc2ccc3c(c2)CC(=O)N([C@@H](C)CO)C[C@H](C)[C@H](CN(C)S(=O)(=O)c2cccs2)O3)cc1 | 1 | ? | 0 | 0 | -1 | .
CC1=C(C(=O)N(C(C)C)C(C)C)CC(CC(=O)NC2CCCC2)C(=O)N1CCCN1CCCC1=O (centres undefined) | -5 | 3 | 0 | 0 | 5 | 3
COC(=O)CCC(=O)N1CCCC(C(=O)c2cc(F)ccc2F)C1 (centres undefined) | 7 | -9 | . | 0 | 0 | -6
O=C(NC1CCCCCCC1O)c1ccccc1 (centres undefined) | 16* | 1 | 0 | 0 | 11 | -2
COc1cccc(NC(=O)N(C)C[C@@H]2Oc3ncc(C#Cc4ccc(F)cc4)cc3C(=O)N([C@@H](C)CO)C[C@H]2C)c1 | 5 | 72* | 0 | -1 | -4 | -5
CCN1[C@@H]2Cn3c(ccc(-c4ccc(F)cc4)c3=O)[C@H]1[C@@H](C(=O)Nc1ccccc1)[C@@H]2CO | -5 | . | 2 | . | -3 | .
Cc1onc(-c2ccccc2Cl)c1C(=O)N[C@@H](C)c1ccccc1 | 1 | 8 | 0 | 0 | -21* | -6
Cc1ccc(-n2c(-c3ccccc3)c[n+]3c2CCC3)cc1 | -2 | . | . | 0 | -8 | -26
O=c1[nH]c(C2CCN(S(=O)(=O)c3ccc4c(c3)OCCO4)CC2)nc2c1nnn2Cc1ccccc1F | -1 | 15 | . | 0 | -28* | 2
O=C(N/N=C/c1ccc(O)c(O)c1)c1ccc(CSc2cccc3cccnc23)cc1 | -1 | -21 | . | . | -16* | 8
O=C1CCC([N+](=O)[O-])C(c2cc(Br)ccc2F)N1 (centres undefined) | -3 | 1 | . | 0 | 18 | -1
Cc1ccc(S(=O)(=O)N(C)C[C@H]2OCCCC[C@H](C)Oc3ccc(NS(=O)(=O)c4ccccc4)cc3C(=O)N([C@H](C)CO)C[C@H]2C)cc1 | 27* | 38 | 0 | 0 | -5 | .
C[C@H]1CN([C@@H](C)CO)C(=O)c2cccc(NS(=O)(=O)c3cccs3)c2O[C@@H]1CN(C)C(=O)NC1CCCCC1 | -2 | -9 | -4 | 0 | 1 | .
COc1ccc(CCN2C(=O)CC(Cc3cccc(C)c3)C2=O)cc1OC (centres undefined) | 1 | . | . | 0 | -19 | -5
C[C@H](CO)N1C[C@H](C)[C@@H](CN(C)Cc2cncnc2)Oc2cc(/C=C/c3ccccc3)ccc2S1(=O)=O | 11 | -54 | 0 | 0 | -10 | .
CC(C)NC(=O)N(C)C[C@H]1OCCCC[C@H](C)Oc2ccc(NC(=O)Cc3ccccc3)cc2C(=O)N([C@@H](C)CO)C[C@@H]1C | 5 | . | 0 | 0 | -2 | -2
CN(C)CC(=O)N[C@H]1CC[C@H](CCNC(=O)Nc2ccc(C(F)(F)F)cc2)O[C@H]1CO | -5 | -10 | 0 | 0 | -60 | .
C[C@H](CO)N1C[C@H](C)[C@@H](CN(C)S(=O)(=O)c2cn(C)cn2)Oc2ccc(NC(=O)CCCCCC(=O)Nc3ccccc3N)cc2C1=O | . | 35 | ? | 0 | 0 | .
O=C(C[C@H]1CC[C@H]2[C@@H](COC[C@@H](O)CN2Cc2ccc(Oc3ccccc3)cc2)O1)N1CCOCC1 | -1 | 16 | 0 | 0 | 1 | 11
C/C=C/c1ccc([C@H]2[C@@H](CO)N[C@@H]2CNC(=O)Cc2ccccc2)cc1 | 4 | . | 0 | . | -2 | -19
Cc1cc2ncn(/N=C/c3ccc([N+](=O)[O-])o3)c2cc1C | -3 | 87* | . | 0 | 17 | .
Cc1ccc(C(=O)Nc2ccc3ccccc3c2)cc1 | -3 | -33 | 0 | 0 | 6 | 2
O=C(CCCCCCC(=O)c1ccccc1)c1ccccc1 | -1 | . | . | 43* | 15 | -2
O=C1CCC([N+](=O)[O-])C(c2ccc(Cl)cc2Cl)N1 (centres undefined) | . | 70* | . | . | . | .
CC1=C(C(=O)N2CCOCC2)CC(CC(=O)NCCCN(C)C)C(=O)N1CCC1=CCCCC1 (centres undefined) | 0 | 7 | -5 | 0 | 12 | -4
SMILES | SIRT5 block | Statin myotox sup | E-selectin induc | FGF22 binding | Ecoli rRNA inh | FN deposition inh
O=C(Nc1ccccc1C(=O)N1CCCCCC1)c1ccc(Cl)cc1 | -3 | . | . | 0 | -24* | -10
COc1ccccc1-c1ccc2n(c1=O)C[C@@H]1[C@@H](CO)[C@H](C(=O)N3CCN(C)CC3)[C@H]2N1CC1CC1 | -5 | 16 | 0 | 0 | 6 | .
CC(C)NC(=O)Nc1ccc2c(c1)C(=O)N([C@@H](C)CO)C[C@H](C)[C@H](CN(C)S(=O)(=O)c1cccs1)OCCCC[C@@H](C)O2 | -5 | . | . | 0 | 1 | -10
O=C(CN(Cc1ccc(F)cc1)C(=O)CNS(=O)(=O)c1ccc(F)cc1)NCc1ccco1 | -1 | 5 | 30* | 0 | -1 | -10
Cc1[nH]c2ccccc2c1C(=O)CSc1nc2ccccc2[nH]1 | 2 | 23 | . | 0 | -28* | .
COc1ccc(NC(=O)Nc2ccc3c(c2)C(=O)N([C@H](C)CO)C[C@H](C)[C@@H](CN(C)C(=O)c2ccccc2)OCCCC[C@H](C)O3)cc1 | 0 | 45 | 0 | 0 | -3 | .
CO[C@H]1CN(C)C(=O)c2cc(NS(=O)(=O)c3cccc(C)c3)ccc2OC[C@@H](C)NC[C@@H]1C | 4 | 2 | 0 | 0 | 3 | 10
O=C1CN(S(=O)(=O)c2ccccc2)C[C@@H]2[C@@H](c3ccc(Br)cc3)[C@@H](CO)N12 | -4 | . | 0 | 0 | 0 | .
CCOC(=O)c1sc(NC(=O)c2c(C)nn(Cc3ccccc3)c2C)cc1C | . | 102* | . | . | . | -2
COc1ccc(S(=O)(=O)N2CCOCC2)cc1NC(=O)CSc1n[nH]c(C(C)C)n1 | 20* | -3 | . | 0 | 10 | -19
C[C@@H]1CN([C@H](C)CO)C(=O)c2cc(NC(=O)CCC(F)(F)F)ccc2O[C@@H]1CN(C)CC1CC1 | -1 | 16 | 0 | 0 | 4 | .
CCOC(=O)Cn1nc(C(F)F)c(Br)c1C | -2 | . | . | 44* | 13 | 3
CC(=O)NC[C@@H]1[C@@H](c2ccc(-c3ccccc3F)cc2)[C@@H](CO)N1CCC(F)(F)F | 25* | . | 1 | . | -3 | 4
COc1ccc(CN(C)C[C@H]2Oc3ccc(NC(=O)Cc4ccccc4)cc3CC(=O)N([C@@H](C)CO)C[C@H]2C)cc1 | 3 | -1 | 0 | 0 | -1 | .
CNC(=O)c1ccc(-c2ccc(OC)cc2)s1 | . | -9 | . | . | . | .
O=C1C(Cl)=C(NCCc2ccccc2)C(=O)c2ccccc21 | 1 | -93 | 0 | 0 | -37* | 22
CN1CCN(CC#CCn2c3ccccc3c3ccccc32)CC1 | -6 | -31 | . | 0 | -34* | .
CN1N=C(C(F)(F)F)CC1=O | 0 | . | 2 | 44* | 14 | 2
CN(C)C1=NCC(CSC(=N)N)S1 (centres undefined) | . | 6 | 6 | 0 | -37* | 6
C[C@@H]1CN([C@H](C)CO)C(=O)c2cc(N(C)C)ccc2O[C@H]1CN(C)S(=O)(=O)c1cn(C)cn1 | 3 | 2 | 63* | 0 | 1 | 1
O=C(C[C@H]1C[C@@H]2c3cc(NS(=O)(=O)c4ccccc4)ccc3O[C@@H]2[C@@H](CO)O1)N1CCCCC1 | 10 | 0 | 0 | 0 | -3 | -1

Source: PubChem (Broad Institute)
